From ChEMBL document CHEMBL1153887, “Cyclocondensation reaction of heterocyclic carbonyl compounds. Part XIII: synthesis and cytotoxic activity of some 3,7-diaryl-5-(3,4,5-trimethoxyphenyl)pyrazolo[4,3-e][1,2,4]triazines” (Eur J Med Chem, 2009)
pIC50: −log10 of the molar value.

Tests used:
[1] = tested on: CCRF-CEM; test: Cytotoxicity against human CEM cells after 72 hrs by MTT assay; format: cell-based
[2] = tested on: K562; test: Cytotoxicity against human K562 cells after 72 hrs by MTT assay; format: functional, cell-based; settings: K562, 72 h
[3] = tested on: K562; test: Cytotoxicity against human paclitaxel-resistant K562 cells after 72 hrs by MTT assay; format: functional, cell-based; settings: K562, 72 h
Summary of the method: (§1)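 Cells seeded at 2500–30,000 cells/well and left 24 h at 37 °C, 5% CO₂, then fourfold dilution series in duplicate for 72 h. MTT for 4 h, formazan dissolved in 10% SDS (pH 5.5), OD read at 540 nm against controls. Mean of three independent experiments.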

[4] = tested on: CCRF-CEM; test: Cytotoxicity against human daunorubicin-resistant CEM cells after 72 hrs by MTT assay; format: cell-based; summary of the method: as §1
[5] = tested on: A549; test: Cytotoxicity against human A549 cells after 72 hrs by MTT assay; format: functional, cell-based; settings: A549, 72 h

Row | Structure (SMILES) | pIC50 [1] | pIC50 [2] | pIC50 [3] | pIC50 [4] | pIC50 [5]
1 | COc1cc(-c2nn(-c3ccccc3)c3nnc(-c4ccc(Cl)cc4)nc23)cc(OC)c1OC | 4.94 | 3.66 | 3.65 | 3.95 | 3.89
2 | COc1cccc(-n2nc(-c3cc(OC)c(OC)c(OC)c3)c3nc(-c4ccccc4)nnc32)c1 | 5.08 | 3.93 | 3.80 | 4.00 | 6.21
3 | COc1ccc(N/N=C(\c2cc(OC)c(OC)c(OC)c2)c2nc(-c3ccccc3)n[nH]c2=O)cc1 | 5.38 | 5.20 | 4.96 | 5.02 | 5.51
4 | COc1ccc(-c2nnc3c(n2)c(-c2cc(OC)c(OC)c(OC)c2)nn3-c2ccccc2)cc1 | 3.94 | 3.78 | 3.69 | 3.94 | 4.10
5 | COc1cc(/C=C(/NC(=O)c2ccccc2)C(=O)NN)cc(OC)c1OC | 3.91 | 3.79 | 3.79 | 3.92 | 3.79
6 | COc1ccc(-c2nnc3c(n2)c(-c2cc(OC)c(OC)c(OC)c2)nn3-c2ccccc2OC)cc1 | 3.98 | 3.75 | 3.81 | 3.92 | 5.18
7 | COc1ccc(-c2nnc3c(n2)c(-c2cc(OC)c(OC)c(OC)c2)nn3-c2cccc(OC)c2)cc1 | 4.26 | 3.94 | 3.76 | 3.74 | 3.91
8 | COc1cc(-c2nn(-c3ccccc3)c3nnc(-c4ccccc4)nc23)cc(OC)c1OC | 3.96 | 3.77 | 3.67 | 3.97 | 4.06
9 | COc1cc(/C(=N\Nc2ccc(Cl)cc2)c2nc(-c3ccccc3)n[nH]c2=O)cc(OC)c1OC | 4.60 | 4.92 | 4.42 | 4.33 | 5.07
10 | COc1ccc(C(=O)N/C(=C/c2cc(OC)c(OC)c(OC)c2)C(=O)NN)cc1 | 3.84 | 3.76 | 3.78 | 3.83 | 3.87
11 | COc1cc(Cc2nc(-c3cc(OC)c(OC)c(OC)c3)n[nH]c2=O)cc(OC)c1OC | 4.42 | 4.09 | 3.86 | 3.89 | 3.93
12 | COc1ccc(-c2nnc3c(n2)c(-c2cc(OC)c(OC)c(OC)c2)nn3-c2ccc(Cl)cc2)cc1 | 3.94 | 3.69 | 3.63 | 3.93 | 3.95
13 | COc1ccc(-c2n[nH]c(=O)c(/C(=N/Nc3ccccc3)c3cc(OC)c(OC)c(OC)c3)n2)cc1 | 5.01 | 4.74 | 4.50 | 4.40 | 4.63
14 | COc1cc(-c2nn(-c3ccc(Cl)cc3)c3nnc(-c4ccc(Cl)cc4)nc23)cc(OC)c1OC | 4.16 | 3.72 | 3.65 | 3.90 | 3.81
15 | COc1cccc(N/N=C(\c2cc(OC)c(OC)c(OC)c2)c2nc(-c3ccc(Cl)cc3)n[nH]c2=O)c1 | 4.94 | 4.38 | 4.58 | 3.88 | 5.08
16 | COc1ccc(-c2n[nH]c(=O)c(/C(=N/Nc3ccccc3OC)c3cc(OC)c(OC)c(OC)c3)n2)cc1 | 4.26 | 3.83 | 3.60 | 3.85 | 3.60
17 | COc1cc(/C=C(/NC(=O)c2cc(OC)c(OC)c(OC)c2)C(=O)NN)cc(OC)c1OC | 3.91 | 3.80 | 3.82 | 3.90 | 3.99

Row | Structure (SMILES) | pIC50 [1] | pIC50 [2] | pIC50 [3] | pIC50 [4] | pIC50 [5]
18 | COc1cc(/C(=N\Nc2ccc(Cl)cc2)c2nc(-c3ccc(Cl)cc3)n[nH]c2=O)cc(OC)c1OC | 5.12 | 4.99 | 4.90 | 4.42 | 5.42
19 | COc1cc(-c2nn(-c3ccc(Cl)cc3)c3nnc(-c4ccccc4)nc23)cc(OC)c1OC | 3.82 | 3.60 | 3.76 | 3.81 | 4.24
20 | COc1cc(Cc2nc(-c3ccccc3)n[nH]c2=O)cc(OC)c1OC | 5.57 | 5.93 | 5.41 | 5.49 | 5.46
21 | COc1ccc(-n2nc(-c3cc(OC)c(OC)c(OC)c3)c3nc(-c4cc(OC)c(OC)c(OC)c4)nnc32)cc1 | 4.43 | 4.18 | 3.79 | 3.93 | 4.12
22 | COc1cccc(N/N=C(\c2cc(OC)c(OC)c(OC)c2)c2nc(-c3cc(OC)c(OC)c(OC)c3)n[nH]c2=O)c1 | 5.11 | 3.95 | 4.66 | 3.85 | 5.47
23 | COc1cccc(-n2nc(-c3cc(OC)c(OC)c(OC)c3)c3nc(-c4cc(OC)c(OC)c(OC)c4)nnc32)c1 | 4.32 | 3.79 | 3.85 | 3.96 | 3.79
24 | COc1cccc(N/N=C(\c2cc(OC)c(OC)c(OC)c2)c2nc(-c3ccccc3)n[nH]c2=O)c1 | 5.07 | 4.90 | 4.86 | 4.71 | 5.08
25 | COc1ccc(-c2n[nH]c(=O)c(/C(=N/Nc3cccc(OC)c3)c3cc(OC)c(OC)c(OC)c3)n2)cc1 | 4.16 | 3.79 | 3.60 | 3.88 | 3.60
26 | COc1ccc(-c2n[nH]c(=O)c(Cc3cc(OC)c(OC)c(OC)c3)n2)cc1 | 5.50 | 5.51 | 4.70 | 4.88 | 5.03
27 | COc1ccc(N/N=C(\c2cc(OC)c(OC)c(OC)c2)c2nc(-c3cc(OC)c(OC)c(OC)c3)n[nH]c2=O)cc1 | 5.24 | 4.73 | 5.05 | 4.46 | 5.47
28 | COc1ccc(-c2n[nH]c(=O)c(/C(=N/Nc3ccc(Cl)cc3)c3cc(OC)c(OC)c(OC)c3)n2)cc1 | 4.69 | 4.38 | 3.62 | 4.30 | 4.73
29 | COc1cc(-c2nnc3c(n2)c(-c2cc(OC)c(OC)c(OC)c2)nn3-c2cc(OC)c(OC)c(OC)c2)cc(OC)c1OC | 3.61 | 3.62 | 3.60 | 3.70 | 3.71
30 | COc1cc(/C=C(/NC(=O)c2ccc(Cl)cc2)C(=O)NN)cc(OC)c1OC | 3.87 | 3.78 | 3.76 | 3.89 | 3.79
31 | COc1ccc(-n2nc(-c3cc(OC)c(OC)c(OC)c3)c3nc(-c4ccc(Cl)cc4)nnc32)cc1 | 3.65 | 3.61 | 3.60 | 3.86 | 3.95
32 | COc1cccc(-n2nc(-c3cc(OC)c(OC)c(OC)c3)c3nc(-c4ccc(Cl)cc4)nnc32)c1 | 4.26 | 3.72 | 3.66 | 3.97 | 5.54
33 | COc1ccccc1-n1nc(-c2cc(OC)c(OC)c(OC)c2)c2nc(-c3cc(OC)c(OC)c(OC)c3)nnc21 | 3.90 | 3.74 | 3.81 | 3.90 | 4.82
34 | COc1ccc(-n2nc(-c3cc(OC)c(OC)c(OC)c3)c3nc(-c4ccccc4)nnc32)cc1 | 3.93 | 4.07 | 3.82 | 4.00 | 4.41
